Experimental data of several laboratories.
Compare with care: the assays were run in different laboratories.
Target: Serine/threonine-protein kinase RIO3 (RIOK3, Homo sapiens, UniProt O14730)
One construct used (O14730 1-519): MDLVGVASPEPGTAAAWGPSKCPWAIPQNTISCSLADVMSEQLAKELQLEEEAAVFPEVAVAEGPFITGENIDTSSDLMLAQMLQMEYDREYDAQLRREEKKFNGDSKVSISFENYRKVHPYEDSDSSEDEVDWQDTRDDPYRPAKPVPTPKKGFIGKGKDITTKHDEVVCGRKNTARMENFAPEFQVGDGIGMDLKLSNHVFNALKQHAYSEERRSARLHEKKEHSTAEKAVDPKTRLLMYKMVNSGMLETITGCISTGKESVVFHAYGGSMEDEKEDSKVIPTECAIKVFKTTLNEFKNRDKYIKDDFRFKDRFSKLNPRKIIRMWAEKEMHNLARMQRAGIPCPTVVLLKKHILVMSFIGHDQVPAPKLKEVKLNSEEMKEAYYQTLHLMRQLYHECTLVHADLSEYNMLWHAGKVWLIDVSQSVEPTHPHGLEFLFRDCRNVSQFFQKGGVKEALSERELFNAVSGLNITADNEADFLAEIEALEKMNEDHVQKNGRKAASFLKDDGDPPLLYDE

SMILES	test	conditions	remaining binding [%]
CO[C@@H](C)c1c(Nc2ccc([C@H](N(C)C(=O)C3CCS(=O)(=O)CC3)C(F)(F)F)cc2)cnc2cc(Cl)nn12	cell-free assay, competition with immobilised ligand	1 µM	82
CN(c1nccc(-c2cnn3ncccc23)n1)C1CC1	binding	1 µM	100
COc1cnc(Nc2cccc(S(N)(=O)=O)c2)nc1N1CCN(c2ccccc2)CC1	binding, competition with immobilised ligand	1 µM	91
COc1ccc2c(O[C@@H]3C[C@H]4C(=O)N[C@]5(C(=O)O)CC5/C=C\CCCCC[C@H](NC(=O)OC5CCCC5)C(=O)N4C3)cc(-c3csc(NC(=O)C(C)C)n3)nc2c1C (stereo partly shown)	cell-free assay, competition with immobilised ligand	1 µM	100
CC1CCCN1c1nccc(-c2cnn3ncccc23)n1 (stereo not shown)	binding	1 µM	100
O=C(NCC1CCOCC1)c1n[nH]cc1NC(=O)c1c(F)cccc1F	binding, competition with immobilised ligand	1 µM	84
CC(C)(O)c1cncc(-c2nc3ccc(F)cc3n2C2CC2)c1	cell-free assay, competition with immobilised ligand	1 µM	100
COc1ccnn2ncc(-c3ccnc(N(C)C)n3)c12	binding	1 µM	100
C=CC(=O)N1CCC(C(=O)NCC(=O)N2CCN(c3nc(-c4cnc(N)nc4C(F)F)nc(N4CCOCC4)n3)CC2)CC1	binding, competition with immobilised ligand	1 µM	100
CNC(=O)c1ccc(Nc2ncc(C(F)(F)F)c(NCc3nccnc3N(C)S(C)(=O)=O)n2)cc1	cell-free assay, competition with immobilised ligand	0.1 µM	55
CNC(=O)[C@@H]1CC[C@@H](n2c(-c3ccc4cnccc4c3)nc3ccc(C(=O)NCc4cccc(C(N)=O)c4)cc32)C1	binding, competition with immobilised ligand	1 µM	88
C[C@@H]1CCN(c2nccc(-c3cnn4ncccc34)n2)C1	binding	1 µM	100
CCCOc1ccc([C@H]2[C@H](C(=O)O)[C@@H](c3ccc4c(c3)OCO4)CN2CC(=O)Nc2c(CC)cccc2CC)cc1	cell-free assay, competition with immobilised ligand	1 µM	100
Nc1ncc2c(n1)-c1c([nH]c3ccc(C#CC4CC4)cc13)CCCC2	binding, competition with immobilised ligand	1 µM	75
O=C(NCCCN1CCOCC1)c1ccc(Nc2ncc(Cl)c(-c3ccc(Cl)s3)n2)cc1	binding, competition with immobilised ligand	1 µM	0.4
c1cnn2ncc(-c3ccnc(N4CCC45COC5)n3)c2c1	binding	1 µM	93
c1cncc(-c2cccc(Nc3nccc(NC4CCCCC4)n3)c2)c1	binding, competition with immobilised ligand	10 µM	80
CC(=O)N1CCC(c2ccc(C(=O)NC(=N)N)cc2C(F)(F)F)CC1	cell-free assay, competition with immobilised ligand	1 µM	100
Cc1cnc(Nc2ccc(C(=O)N3CCC(N4CCCC4)CC3)cc2)nc1-c1cc2ccccc2s1	binding, competition with immobilised ligand	1 µM	0.3
N[C@H]1CCN(c2nccc(-c3cnn4ncccc34)n2)C1	binding	1 µM	81
CCS(=O)(=O)c1cc2cc(C[C@](O)(CC(C)(C)c3ccc(F)cc3C(N)=O)C(F)(F)F)[nH]c2cn1	cell-free assay, competition with immobilised ligand	1 µM	91
O=C(c1ccc(Nc2ncc(Cl)c(-c3cc4ccccc4s3)n2)cc1)N1CCC(N2CCCC2)CC1	binding, competition with immobilised ligand	1 µM	0
